The structures appear in SMILES notation.

For series [1], the target named is Cystic fibrosis transmembrane conductance regulator (Homo sapiens, UniProt P13569). In words: Binding affinity to human CFTR F508 deletion mutant expressed in FRT cells assessed as increase in iodine influx after 16 to 20 hrs by fluorescence assay. Format: cell-based. In short, it runs like this:
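FRT cells stably coexpressing human ΔF508-CFTR and halide sensor YFP-H148Q/I152L, grown 24 h at 37 °C, then incubated 16–20 h with test compound. Washed in PBS, then 20 min in PBS with forskolin (20 μM) and genistein (50 μM). Fluorescence (ex 500, em 535 nm) recorded 2 s baseline, then 12 s after I⁻-substituted PBS addition; initial I⁻ influx rate from exponential regression; EC50 and Vmax from concentration dependence.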

A short description of series [2]: Octanol-water partition coefficient, log P by reverse-phase HPLC analysis. Format: physicochemical. In short, it runs like this: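 logP derived from reverse-phase HPLC capacity factor: logk from measured retention time, converted via a calibration curve of standards with known logP versus their logk values.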

Sequence of Cystic fibrosis transmembrane conductance regulator (P13569 whole entry, looked up): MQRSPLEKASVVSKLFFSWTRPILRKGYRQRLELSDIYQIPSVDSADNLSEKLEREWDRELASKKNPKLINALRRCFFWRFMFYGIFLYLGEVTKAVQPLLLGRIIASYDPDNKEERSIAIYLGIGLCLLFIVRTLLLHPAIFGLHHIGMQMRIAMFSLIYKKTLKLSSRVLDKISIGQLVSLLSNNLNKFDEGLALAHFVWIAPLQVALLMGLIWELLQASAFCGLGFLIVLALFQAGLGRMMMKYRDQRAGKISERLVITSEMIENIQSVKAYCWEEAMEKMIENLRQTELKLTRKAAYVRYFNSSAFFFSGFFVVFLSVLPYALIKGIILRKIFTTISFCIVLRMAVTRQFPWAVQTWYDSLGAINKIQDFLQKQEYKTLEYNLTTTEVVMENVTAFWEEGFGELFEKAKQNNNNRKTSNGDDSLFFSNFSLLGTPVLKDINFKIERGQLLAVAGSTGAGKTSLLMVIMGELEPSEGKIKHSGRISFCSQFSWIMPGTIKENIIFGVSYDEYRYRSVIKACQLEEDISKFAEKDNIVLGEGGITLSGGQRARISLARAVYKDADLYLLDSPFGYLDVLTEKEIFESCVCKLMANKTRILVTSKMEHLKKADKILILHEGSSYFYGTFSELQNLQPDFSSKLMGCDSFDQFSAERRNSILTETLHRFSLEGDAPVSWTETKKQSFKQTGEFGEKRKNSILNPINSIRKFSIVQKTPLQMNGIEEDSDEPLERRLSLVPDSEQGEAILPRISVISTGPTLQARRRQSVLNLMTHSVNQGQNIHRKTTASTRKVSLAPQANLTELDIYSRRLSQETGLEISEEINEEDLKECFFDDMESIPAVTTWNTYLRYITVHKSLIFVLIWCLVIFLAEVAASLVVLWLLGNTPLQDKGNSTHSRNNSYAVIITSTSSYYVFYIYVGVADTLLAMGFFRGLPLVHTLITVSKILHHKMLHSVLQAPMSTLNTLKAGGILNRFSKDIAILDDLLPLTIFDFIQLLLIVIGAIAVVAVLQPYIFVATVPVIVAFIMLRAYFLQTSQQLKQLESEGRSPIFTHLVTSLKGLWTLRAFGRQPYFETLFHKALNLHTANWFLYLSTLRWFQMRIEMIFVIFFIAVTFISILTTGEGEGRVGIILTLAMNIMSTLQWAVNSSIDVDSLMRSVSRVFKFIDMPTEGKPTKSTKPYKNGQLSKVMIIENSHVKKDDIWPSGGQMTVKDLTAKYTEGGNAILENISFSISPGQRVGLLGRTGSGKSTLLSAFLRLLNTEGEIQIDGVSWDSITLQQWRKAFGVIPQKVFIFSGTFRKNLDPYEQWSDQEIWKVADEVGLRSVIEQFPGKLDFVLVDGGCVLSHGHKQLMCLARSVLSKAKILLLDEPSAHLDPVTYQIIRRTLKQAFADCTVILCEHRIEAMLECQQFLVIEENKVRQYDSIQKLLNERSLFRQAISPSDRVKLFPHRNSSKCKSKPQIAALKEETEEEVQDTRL

In the case of `COc1ccc(NC(=O)c2cc(-c3sc(NC(=O)C(C)(C)C)nc3C)n(-c3ccc(Br)cc3)n2)cc1`, in series [1], the EC50 amounted to 3400 nM. The log partition coefficient (logP) in series [2] was 5.52.

Take `CCOC(=O)c1cc(-c2sc(NC(=O)C(C)(C)C)nc2C)nn1Cc1ccccc1`: the half-maximal effective concentration (EC50) in series [1] was found to be 8500 nM.

With `COc1ccc(Cl)cc1Nc1nc(-c2sc(NC(=O)C(C)(C)C)nc2C)cs1`, in series [1], the 50% effective concentration (EC50) amounted to 700 nM.

As to `COc1ccc(Cl)cc1Nc1nc2c(s1)CCCc1nc(NC(=O)C(C)(C)C)sc1-2`, the EC50 in series [1] worked out at 300 nM.

By EC50 is commonly meant the concentration needed to bring the measured effect to its halfway point. Usually logP stands for a log measure of how a compound divides between an organic and an aqueous phase. Read a high logP as a more lipophilic compound.

The values above are taken from ChEMBL document CHEMBL1158533, “Pyrazolylthiazole as DeltaF508-cystic fibrosis transmembrane conductance regulator correctors with improved hydrophilicity compared to bithiazoles” (J Med Chem, 2010).
